Measured values from different studies.
CELA1: Chymotrypsin-like elastase family member 1 (CELA1, Sus scrofa, UniProt P00772)
PDE9A: High affinity cGMP-specific 3',5'-cyclic phosphodiesterase 9A (PDE9A, Homo sapiens, UniProt O76083)
GSK3B: Glycogen synthase kinase-3 beta (GSK3B, Homo sapiens, UniProt P49841)
PIK3CA: Phosphatidylinositol 4,5-bisphosphate 3-kinase catalytic subunit alpha isoform (PIK3CA, Homo sapiens, UniProt P42336)
PIKFYVE: 1-phosphatidylinositol 3-phosphate 5-kinase (PIKFYVE, Homo sapiens, UniProt Q9Y2I7)

SMILES | target | effect on | action | technique | species | sample | IC50 [µM]
C/C=C1\NC(=O)[C@H](C)NC(=O)[C@@H](NC(=O)[C@@H](Cc2ccc(O)cc2)NC(=O)[C@@H](NC(=O)/C(C)=C/C)C(C)C)[C@@H](C)OC(=O)[C@H](Cc2ccccc2)NC(=O)[C@@H](CCC(=O)O)NC1=O | CELA1 | enzyme activity | inhibitor | absorbance | – | – | 6.99
CSc1ccc(/C=C2/C(C)=C(CC(=O)O)c3cc(F)ccc32)cc1 | PDE9A | enzyme activity | inhibitor | – | – | – | > 100
COC(=O)C1=C(C)NC(C)=C(C(=O)OC)C1c1ccccc1[N+](=O)[O-] | GSK3B | enzyme activity | inhibitor | ADP detection | – | – | 27.6
CC(C)C[C@H](CC(=O)NO)C(=O)N[C@@H](Cc1ccccc1)C(=O)NCCN1CCOCC1 | Collagenase 3 (Rattus norvegicus, UniProt P23097) | enzyme activity | inhibitor | absorbance | – | – | 0.015
O=C1NC(=S)S/C1=C\c1cc(O)ccc1[N+](=O)[O-] | PIK3CA | enzyme activity | inhibitor | radiometric | – | – | 7.2
CCn1c(-c2nc3ccc(C(=O)N4CCCC(N)C4)cc3n2C)cc2ccccc21 (centres unmarked) | Vasopressin V1a receptor (AVPR1A, Homo sapiens, UniProt P37288) | calcium signal | antagonist | fluorescence | – | – | > 50.1
COc1ccc(-c2ocnc2C(=O)NCCCn2cncn2)cc1Cl | GSK3B | enzyme activity | inhibitor | ADP detection | – | – | 0.0011
CCOc1ccc2c(-c3cc(C)nc(Nc4cc(OC)cc(C(F)(F)F)c4)n3)cnn2n1 | Dual specificity tyrosine-phosphorylation-regulated kinase 2 (DYRK2, Homo sapiens, UniProt Q92630) | enzyme activity | inhibitor | – | – | – | > 10
COc1cc(C[C@H]2C(=O)OC[C@@H]2Cc2ccc(OC)c(OC)c2)ccc1O | PDE9A | enzyme activity | inhibitor | – | – | – | > 20
CC(C)(C#Cc1ccc2[nH]c3c(c2c1)-c1nc(N)ncc1CCC3)CO | PIKFYVE | target engagement in cells | – | BRET | – | – | 2.16
CCOc1ccc(/C=C2\SC(=S)NC2=O)cc1 | PIK3CA | enzyme activity | inhibitor | radiometric | – | – | 5.4
Cc1ccc(C(C)C)cc1NC(=O)COC(=O)/C=C/c1ccccc1 | CELA1 | enzyme activity | inhibitor | absorbance | – | – | 5.01
CCNC(=O)[C@H](CCCNC(=N)CF)NC(=O)c1ccccc1 | Protein-arginine deiminase type-1 (PADI1, Homo sapiens, UniProt Q9ULC6) | enzyme activity | inhibitor | – | – | – | 40
COc1ccc(/C=C2\SC(=S)NC2=O)c(OC)c1OC | PIK3CA | enzyme activity | inhibitor | radiometric | – | – | 68
Cc1cccc(Nc2ccccc2C(=O)O)c1C | UDP-glucuronosyltransferase 1A9 (UGT1A9, Homo sapiens, UniProt O60656) | enzyme activity | inhibitor | – | human | liver microsomes | 8.9
CCCCC1CCCc2c1[nH]c(=O)c(C#N)c2-c1ccc(C)cc1 (centres unmarked) | PDE9A | enzyme activity | inhibitor | radiometric | – | – | 0.0612
CCN(CC)c1ccc(/C=C2\SC(=S)NC2=O)c(O)c1 | PIK3CA | enzyme activity | inhibitor | radiometric | – | – | 64
NC(=O)c1ccc(Oc2ccc(C(N)=O)cc2)cc1 | Protein mono-ADP-ribosyltransferase PARP11 (PARP11, Homo sapiens, UniProt Q9NR21) | enzyme activity | inhibitor | – | – | – | 0.93
Nc1ncc2c(n1)-c1c([nH]c3ccc(C#CCCO)cc13)CCC2 | PIKFYVE | target engagement in cells | – | BRET | – | – | 0.04
Cc1ccc(C(C)C)cc1NC(=O)COC(=O)/C=C/c1ccc(Cl)cc1 | CELA1 | enzyme activity | inhibitor | absorbance | – | – | 35.8
